Shown are actives, neighbours in structure and some others; about 3.5% of the full set was active somewhere.
MrgX1 PAM: human MrgX1 positive allosteric modulation, primary screen; 0.63% of 310,000 active; MrgX1-HEK293, Fluo-4 calcium flux, FDSS; hits give high values; B-score at 10 µM; Q96LB2;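 active = plate-corrected calcium response at least 3 library SD above typical, normal starting fluorescence, not activating the receptor alone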;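 note: compound read alongside a low EC10 to EC30 dose of BAM8-22 agonist; peak minus trough fluorescence over baseline measured at the second addition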
Target sequence (Q96LB2 whole entry, looked up): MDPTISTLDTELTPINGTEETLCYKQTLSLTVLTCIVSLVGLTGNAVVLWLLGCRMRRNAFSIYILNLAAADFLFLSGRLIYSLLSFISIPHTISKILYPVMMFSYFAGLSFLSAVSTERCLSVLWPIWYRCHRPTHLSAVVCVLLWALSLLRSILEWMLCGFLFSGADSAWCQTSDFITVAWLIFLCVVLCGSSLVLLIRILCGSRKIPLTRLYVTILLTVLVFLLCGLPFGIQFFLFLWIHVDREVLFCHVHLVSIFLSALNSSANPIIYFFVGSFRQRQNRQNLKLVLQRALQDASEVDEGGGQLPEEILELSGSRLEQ
RGS4 inh: human RGS4 inhibition; P49798; HEK293 M3R/RGS4 inducible, Fluo-4 calcium flux; hits give high values; triggered by carbachol at its EC20; B-score at 10 µM; 0.45% of 310,000 active; AID 463165;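 active = B-score, a plate-corrected calcium signal, over three deviations above library mean, with baseline fluorescence within five deviations of library mean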;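 note: RGS4 expression induced by doxycycline in cells with stable M3 receptor; B-score is computed from the integrated fluorescence ratio over baseline after carbachol; higher B-score means a larger calcium signal and so more RGS4 inhibition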
Target sequence (P49798 whole entry, looked up): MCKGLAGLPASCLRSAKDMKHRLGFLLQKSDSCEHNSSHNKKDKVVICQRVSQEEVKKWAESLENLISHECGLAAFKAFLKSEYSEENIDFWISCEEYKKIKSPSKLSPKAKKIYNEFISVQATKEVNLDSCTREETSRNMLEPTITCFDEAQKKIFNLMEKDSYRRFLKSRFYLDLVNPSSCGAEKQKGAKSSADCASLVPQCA
MrgX1 ag: activates human MrgX1 receptor signaling; Q96LB2; MrgX1-HEK293 cells, Fluo-4 calcium fluorescence, agonist mode; hits give high values; B-score at 10 µM; 0.44% of 310,000 active; AID 588627;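 active = calcium response B-score plate-corrected fluorescence ratio at least 3 library SD, with starting fluorescence B-score inside 5 SD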
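Material: HEK293 cells stably expressing human MrgX1 receptor | Quantity: 15,000 cells per well | Times: Cells plated overnight, dye loaded 0.5 h 37 °C, 0.5 h room temperature | Measured by: Kinetic Fluo-4 NW fluorescence of intracellular calcium | Control set: Positive and negative controls per plate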
RGS4 act: potentiators or activators of RGS4. B-score at 10 µM. HEK293 M3R/inducible RGS4, carbachol calcium flux Fluo4; hits give low values. 0.92% of 310,000 active;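 active = B-score of the integrated calcium signal more than 4 SD below the library mean, with starting fluorescence not abnormally high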;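 note: negative B-score means reduced calcium response which marks RGS4 activation or potentiation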
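Reagent: ECmax carbachol challenge; Test system: M3R-expressing HEK293 line, RGS4 induced by doxycycline; Schedule: overnight RGS4 induction, 30 min dye load 37 °C, 20 min compound RT; Detection: calcium dye Fluo4 fluorescence; Read-out: Agonist-evoked peak-minus-minimum fluorescence over baseline, integrated ratio, B score.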
MrgX1 antagonist: antagonists of human MrgX1 receptor; B-score at 10 µM; Q96LB2; 1.3% of 310,000 active; MRGX1-HEK293 calcium flux, Fluo-4, BAM8-22 antagonism; hits give low values;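 active = calcium-response B-score plate-corrected more than 3 library SD below zero, starting fluorescence within 5 deviations, no agonist response on first addition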;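 note: peak minus trough fluorescence over baseline after final BAM8-22 challenge near maximal dose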
Large screens that a line does not name were inactive.

CC(C)[C@@H]1CC[C@@H](C)C[C@H]1OC(=O)C[n+]1cc(-c2ccc(Cl)cc2)n2c1CCCCC2	MrgX1 antagonist -7.4
Cc1oc2cc(Br)c(O)c(Br)c2c1-c1ccccc1	MrgX1 PAM 14.7
CC(C)[C@H](N)C(=O)N1CCC(C(=O)N[C@@H](Cc2ccccc2)C(=O)NCc2ccc(F)cc2)CC1	none
Cc1nc(NCCCn2ccnc2)c2ccccc2n1	none
CN1CCCC(CN2c3ccccc3Sc3ccccc32)C1 (centres undefined)	none
O=C1CSC(c2ccccc2Br)N1c1ccc(Cl)cn1 (centres undefined)	RGS4 act -7.01
O=C(N/N=C/c1cc(Cl)ccc1O)c1ccncc1	MrgX1 antagonist -5.08
COc1cccc(S(=O)(=O)Nc2cccc(C(=O)N3CCOCC3)c2)c1	RGS4 act -7.5
O=[N+]([O-])c1ccccc1/C=N\N1CCN(c2ccccc2)CC1	MrgX1 PAM 6.9
COc1cc(/C=N/Nc2ccc(C(F)(F)F)cn2)ccc1O	MrgX1 PAM 7.5
CC1C=CCC2C(=O)N(c3cccc(C(=O)Nc4ccc(F)cc4)c3)C(=O)C12 (centres undefined)	none
Cc1nn(CC(=O)NCc2ccccc2Cl)c(C)c1[N+](=O)[O-]	none
Cc1nn(C)c(C)c1CN(Cc1nc(-c2cc(F)ccc2F)oc1C)C1CC1	none
CCOC(=O)c1sc(=S)n(Cc2ccccc2)c1N	MrgX1 ag 47
COc1ccccc1NC(=S)NCc1ccc2c(c1)cc(C)n2C	none
COc1cccc(CNC(=O)Cn2nc(C)c([N+](=O)[O-])c2C)c1	none
CCOc1ccccc1N1CCN(C(=O)CCNS(=O)(=O)c2ccccc2F)CC1	none
Cc1cccc(N=C2NC(=O)S/C2=C\c2ccco2)c1	none
O=C(Nc1ccccc1C(F)(F)F)N1CCN(c2ccccn2)CC1	none
COc1ccc(NC(=O)c2ccc(-c3ccc([N+](=O)[O-])cc3)o2)cc1OC	MrgX1 antagonist -5.3
COc1cc(Cl)c(C)cc1NC(=O)COC(=O)c1cc[n+]([O-])cc1	none
Cn1cc(/C=C2\SC(=S)N(NC(=O)c3ccccc3Cl)C2=O)c2ccccc21	none (no result: RGS4 inh, RGS4 act)
CCn1c2ccccc2c2cc(NC(=O)c3ccc(Br)o3)ccc21	MrgX1 antagonist -7.5
O=C(NCc1ccccc1)c1ccc2c(=O)[nH]c3c(C(=O)NCC4CCCO4)sc(=S)n3c2c1 (centres undefined)	none
CCCn1c(O)c(N=Nc2ccc3ccccc3n2)c2ccccc21	MrgX1 antagonist -4.8
CCC(C(=O)O/N=C(\N)c1cccc(C)c1)c1ccccc1 (centres undefined)	RGS4 act -9.49
CCOC(=O)C1=C(COC(=O)COc2ccc(OCC)cc2)NC(=O)NC1C (centres undefined)	none
CN(c1ccccc1)S(=O)(=O)c1ccc(NC(=O)c2ccccc2)cc1	none
Cc1cc(C)n2nc(SCCCC(=O)c3ccc(F)cc3)nc2n1	none
O=C(COC(=O)/C=C/c1ccc([N+](=O)[O-])cc1)NCc1ccccc1	none
CCC1=C(OC(=O)N(CC)CC)N2C(=O)OC(=NCC3CC3)[C@]2(Cc2ccccc2)[C@H]2C1=CC[C@H]1C(=O)NC(=O)[C@H]12	MrgX1 antagonist -8.1
CCOC(=O)C1=C(CS(=O)(=O)c2ccccc2)NC(=O)NC1c1ccc(OC)c(OC)c1 (centres undefined)	none
O=C(Cc1cccs1)Nc1nnc(SCc2ccc(C(F)(F)F)cc2)s1	MrgX1 antagonist -9.08
COc1cc(/C=C2\SC(=S)N(NC(=O)c3cccnc3)C2=O)ccc1O	MrgX1 antagonist -6.7
O=C(OC(C(=O)Nc1cc(Cl)cc(Cl)c1)c1ccccc1)C1=COCCO1 (centres undefined)	MrgX1 antagonist -5.3
CCC1CCCCN1CCCNC(=O)c1ccc2c(c1)N(Cc1ccc(F)cc1)C(=O)c1ccccc1S2=O (centres undefined)	RGS4 act -8.4
O=C(CN1CCN(CC(=O)Nc2cccc(F)c2)CC1)Nc1ccc(-c2ccccc2)cc1	none
CS(=O)(=O)N1CCN(c2ccc(NC(=O)c3ccccc3)cc2)CC1	none
COc1ccc(-n2cccc2/C=C2\C(=N)N3N=C(C(C)C)SC3=NC2=O)cc1	none
Cc1ccc(C(=O)OCC(=O)c2c[nH]c3ccccc23)cc1	none
O=C(CCn1nnc2ccccc21)OCC(=O)c1ccc(F)cc1	none
O=C(NCCN1CCOCC1)C1CCN(c2ncnc3c2sc2cccc(F)c23)CC1	none
CCOc1ccc(CCNC(=O)COC(=O)/C=C/c2ccccc2OC)cc1OCC	MrgX1 PAM 16
CN1C(=O)/C(=C/c2ccccc2OCc2ccc(F)cc2)N(C)C1=S	RGS4 act -9.6, MrgX1 antagonist -5.2
CCOc1ccc(NC(=O)c2sc3nc(C)nc(N4CCOCC4)c3c2C)cc1	none
CCCCCCCC(=O)NNC(=O)c1ccc([N+](=O)[O-])cc1	MrgX1 PAM 7
COc1cc(Cn2nnc3ccccc32)cc(Br)c1O	none
Cn1c(=O)nc2n(Cc3ccccc3)c3cccc(Cl)c3cc-2c1=O	RGS4 act -9.4
O=C(NCCO)Nc1ccc2nsnc2c1	none
CCOC(CNc1c([N+](=O)[O-])c(=O)n(C)c(=O)n1C)OCC	none
O=C(c1ccccc1)c1c2c(cc3sc4ccccc4[n+]13)-c1cccc3cccc-2c13	MrgX1 antagonist -8.8 (no result: RGS4 inh, RGS4 act)
NC(=O)c1ccccc1OCC(=O)Nc1ccc(Cl)c(Cl)c1	none
CC(C)n1c(SCC(=O)Nc2nncs2)nnc1-c1ccco1	none
C=CCc1ccc(OCCCCCN2CCOCC2)c(OC)c1	RGS4 act -7.5
Cc1ccc(O)c(N=Cc2cc(Cc3ccccc3)cc([N+](=O)[O-])c2O)c1	RGS4 act -7.2 (no result: MrgX1 PAM, MrgX1 ag, MrgX1 antagonist)
CS(=O)(=O)N(CC(=O)NC1CC1)C1CCCCC1	none
COc1ccc(Cl)cc1C(=O)NNC(=O)CSc1nnnn1C	none
CN(C(=O)COC(=O)/C=C/c1ccc(S(=O)(=O)N2CCc3ccccc32)cc1)C1CCS(=O)(=O)C1 (centres undefined)	none
COc1ccc(/C=C2\COc3ccccc3C2=O)cc1OC	none
COc1ccc(/C=C/C(=O)C2C(=O)C=C(C)OC2=O)cc1O (centres undefined)	MrgX1 antagonist -4.7
COc1c(CC=C(C)C)c(O)cc2oc(=O)c3c4ccc(O)cc4oc3c12	MrgX1 antagonist -11
O=C(NN1C(=O)/C(=C\c2cccnc2)SC1=S)C(c1ccccc1)c1ccccc1	RGS4 act -7.34

Assay outcomes deposited in PubChem BioAssay by Johns Hopkins Ion Channel Center.
